Consider 17 molecules from ChEMBL document CHEMBL1126044, “Affinity of human growth hormone-releasing factor (1-29)NH2 analogues for GRF binding sites in rat adenopituitary” (J Med Chem, 1992).

Square brackets hold non-standard residues; d marks the D form. Peptide text beside a SMILES is read from it. Aoc = NCCCCCCCC(=O)O Some results are limits rather than exact numbers.

The target in the test is T1, Growth hormone-releasing hormone receptor (Rattus norvegicus, UniProt Q02644).
T1 sequence (Q02644 whole entry): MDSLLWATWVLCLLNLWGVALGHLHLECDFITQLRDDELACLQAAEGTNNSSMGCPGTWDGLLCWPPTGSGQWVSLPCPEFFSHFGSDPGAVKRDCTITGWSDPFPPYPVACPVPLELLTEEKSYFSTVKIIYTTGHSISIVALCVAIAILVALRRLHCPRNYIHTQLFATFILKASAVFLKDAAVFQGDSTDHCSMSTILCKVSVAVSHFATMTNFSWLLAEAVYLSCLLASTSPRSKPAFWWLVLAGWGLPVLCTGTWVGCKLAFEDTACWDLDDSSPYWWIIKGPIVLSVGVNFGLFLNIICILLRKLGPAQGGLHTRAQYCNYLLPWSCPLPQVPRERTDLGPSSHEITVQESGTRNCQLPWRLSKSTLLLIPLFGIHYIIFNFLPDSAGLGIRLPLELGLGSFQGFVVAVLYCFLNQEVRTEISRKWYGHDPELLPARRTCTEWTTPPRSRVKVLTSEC
The experiment in a line: Compound was tested to Inhibit [125I]-Growth hormone-releasing factor in rat adenopituitary homogenates. The gist of the method: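 Anterior pituitaries from 2-month-old male Sprague-Dawley rats homogenized in ice-cold 50 mM Tris-HCl pH 7.4 with 5 mM MgCl2, 5 mM EDTA. Homogenate (70–75 µg protein) incubated with 35–50 pM [125I-Tyr10]hGRF(1-44)NH2 and peptide at 0–1000 nM in Tris-HCl buffer pH 7.4 with 5 mM EDTA, 5 mM MgCl2, 0.42% BSA, 60 min at 23 °C. Nonspecific binding defined with 2.4 µM rGRF(1-29)NH2. Bound fraction separated by centrifugation and gamma-counted. IC50 fitted with LIGAND. Mean ± SEM of three experiments, each in duplicate or triplicate.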
Molecule H-ADAIFTNSYRKVLAQLSARKLLQDIMSR-NH2 gave a half-maximal inhibitory concentration (IC50) of 377 nM. This counts as sub-micromolar.
With `CC[C@H](C)[C@H](NC(=O)[C@H](C)NC(=O)[C@H](CC(=O)O)NC(=O)[C@H](C)NC(=O)[C@H](Cc1ccc(O)cc1)NC(=O)CCCN)C(=O)N[C@@H](Cc1ccccc1)C(=O)N[C@H](C(=O)N[C@@H](CC(N)=O)C(=O)N[C@@H](CO)C(=O)N[C@@H](Cc1ccc(O)cc1)C(=O)N[C@@H](CCCNC(=N)N)C(=O)N[C@@H](CCCCN)C(=O)N[C@H](C(=O)N[C@@H](CC(C)C)C(=O)NCC(=O)N[C@@H](CCC(N)=O)C(=O)N[C@@H](CC(C)C)C(=O)N[C@@H](CO)C(=O)N[C@@H](C)C(=O)N[C@@H](CCCNC(=N)N)C(=O)N[C@@H](CCCCN)C(=O)N[C@@H](CC(C)C)C(=O)N[C@@H](CC(C)C)C(=O)N[C@@H](CCC(N)=O)C(=O)N[C@@H](CC(=O)O)C(=O)N[C@H](C(=O)N[C@@H](CCSC)C(=O)N[C@@H](CO)C(=O)N[C@@H](CCCNC(=N)N)C(N)=O)[C@@H](C)CC)C(C)C)[C@@H](C)O`, half-maximal inhibition (IC50) required 13.7 nM.
The figure for `CC[C@H](C)[C@H](NC(=O)[C@H](C)NC(=O)[C@H](CC(=O)O)NC(=O)[C@H](C)NC(=O)[C@H](Cc1ccc(O)cc1)NC(C)=O)C(=O)N[C@@H](Cc1ccccc1)C(=O)N[C@H](C(=O)N[C@@H](CC(N)=O)C(=O)N[C@@H](CO)C(=O)N[C@@H](Cc1ccc(O)cc1)C(=O)N[C@@H](CCCNC(=N)N)C(=O)N[C@@H](CCCCN)C(=O)N[C@H](C(=O)N[C@@H](CC(C)C)C(=O)NCC(=O)N[C@@H](CCC(N)=O)C(=O)N[C@@H](CC(C)C)C(=O)N[C@@H](CO)C(=O)N[C@@H](C)C(=O)N[C@@H](CCCNC(=N)N)C(=O)N[C@@H](CCCCN)C(=O)N[C@@H](CC(C)C)C(=O)N[C@@H](CC(C)C)C(=O)N[C@@H](CCC(N)=O)C(=O)N[C@@H](CC(=O)O)C(=O)N[C@H](C(=O)N[C@@H](CCSC)C(=O)N[C@@H](CO)C(=O)N[C@@H](CCCNC(=N)N)C(N)=O)[C@@H](C)CC)C(C)C)[C@@H](C)O` is 17.6 nM.
The figure for H-YADAIFTNSYRKVLGQLSARLLQDIMSR-NH2 is above 1000 nM; for H-ADAIFTSSYRRILGQLYARKLLHEIMNR-NH2 it is 44.2 nM.
As for `CC[C@H](C)[C@H](NC(=O)[C@H](C)NC(=O)[C@H](CC(=O)O)NC(=O)[C@H](C)NC(=O)[C@H](Cc1ccc(O)cc1)NC(=O)CCCCCN)C(=O)N[C@@H](Cc1ccccc1)C(=O)N[C@H](C(=O)N[C@@H](CC(N)=O)C(=O)N[C@@H](CO)C(=O)N[C@@H](Cc1ccc(O)cc1)C(=O)N[C@@H](CCCNC(=N)N)C(=O)N[C@@H](CCCCN)C(=O)N[C@H](C(=O)N[C@@H](CC(C)C)C(=O)NCC(=O)N[C@@H](CCC(N)=O)C(=O)N[C@@H](CC(C)C)C(=O)N[C@@H](CO)C(=O)N[C@@H](C)C(=O)N[C@@H](CCCNC(=N)N)C(=O)N[C@@H](CCCCN)C(=O)N[C@@H](CC(C)C)C(=O)N[C@@H](CC(C)C)C(=O)N[C@@H](CCC(N)=O)C(=O)N[C@@H](CC(=O)O)C(=O)N[C@H](C(=O)N[C@@H](CCSC)C(=O)N[C@@H](CO)C(=O)N[C@@H](CCCNC(=N)N)C(N)=O)[C@@H](C)CC)C(C)C)[C@@H](C)O`, the figure is 6.6 nM; as for `CC[C@H](C)[C@H](NC(=O)[C@H](C)NC(=O)[C@H](CC(=O)O)NC(=O)[C@H](C)NC(=O)[C@@H](N)Cc1ccc(O)cc1)C(=O)N[C@@H](Cc1ccccc1)C(=O)N[C@H](C(=O)N[C@@H](CC(N)=O)C(=O)N[C@@H](CO)C(=O)N[C@@H](Cc1ccc(O)cc1)C(=O)N[C@@H](CCCNC(=N)N)C(=O)N[C@@H](CCCCN)C(=O)N[C@H](C(=O)N[C@@H](CC(C)C)C(=O)NCC(=O)N[C@@H](CCC(N)=O)C(=O)N[C@@H](CC(C)C)C(=O)N[C@@H](CO)C(=O)N[C@@H](C)C(=O)N[C@@H](CCCNC(=N)N)C(=O)N[C@@H](CCCCN)C(=O)N[C@@H](CC(C)C)C(=O)N[C@@H](CC(C)C)C(=O)N[C@@H](CCC(N)=O)C(=O)N[C@@H](CC(=O)O)C(=O)N[C@H](C(=O)N[C@@H](CCSC)C(=O)N[C@@H](CO)C(=O)N[C@@H](CCCNC(=N)N)C(N)=O)[C@@H](C)CC)C(C)C)[C@@H](C)O`, 5.6 nM; as for H-YADAIFTNSYRKVLGQLSARKLLDIMSR-NH2, 45.2 nM.
The molecule `CC[C@H](C)[C@H](NC(=O)[C@H](C)NC(=O)[C@H](CC(=O)O)NC(=O)[C@H](C)NC(=O)[C@@H](N)Cc1ccc(O)cc1)C(=O)N[C@@H](Cc1ccccc1)C(=O)N[C@H](C(=O)N[C@@H](CC(N)=O)C(=O)N[C@@H](CO)C(=O)N[C@@H](Cc1ccc(O)cc1)C(=O)N[C@@H](CCCNC(=N)N)C(=O)N[C@@H](CCCCN)C(=O)N[C@H](C(=O)N[C@@H](CC(C)C)C(=O)NCC(=O)NCCCCCCCC(=O)N[C@@H](C)C(=O)N[C@@H](CCCNC(=N)N)C(=O)N[C@@H](CCCCN)C(=O)N[C@@H](CC(C)C)C(=O)N[C@@H](CC(C)C)C(=O)N[C@@H](CCC(N)=O)C(=O)N[C@@H](CC(=O)O)C(=O)N[C@H](C(=O)N[C@@H](CCSC)C(=O)N[C@@H](CO)C(=O)N[C@@H](CCCNC(=N)N)C(N)=O)[C@@H](C)CC)C(C)C)[C@@H](C)O` (H-YADAIFTNSYRKVLG[Aoc]ARKLLQDIMSR-NH2) gave a half-inhibitory concentration (IC50) above 1000 nM.
The figure for H-YADAIFTNSYRKVLGQLSARKLLQIMSR-NH2 is 16.9 nM; for `CC[C@H](C)[C@H](NC(=O)[C@H](C)NC(=O)[C@H](CC(=O)O)NC(=O)[C@H](C)NC(=O)[C@@H](N)Cc1ccc(O)cc1)C(=O)N[C@@H](Cc1ccccc1)C(=O)N[C@H](C(=O)N[C@@H](CC(N)=O)C(=O)N[C@@H](CO)C(=O)N[C@@H](Cc1ccc(O)cc1)C(=O)N[C@@H](CCCN=C(N)N)C(=O)N[C@@H](CCCCN)C(=O)NCCCCCCCC(=O)N[C@@H](CCC(N)=O)C(=O)N[C@@H](CC(C)C)C(=O)N[C@@H](CO)C(=O)N[C@@H](C)C(=O)N[C@@H](CCCN=C(N)N)C(=O)N[C@@H](CCCCN)C(=O)N[C@@H](CC(C)C)C(=O)N[C@@H](CC(C)C)C(=O)N[C@@H](CCC(N)=O)C(=O)N[C@@H](CC(=O)O)C(=O)N[C@H](C(=O)N[C@@H](CCSC)C(=O)N[C@@H](CO)C(=O)N[C@@H](CCCN=C(N)N)C(N)=O)[C@@H](C)CC)[C@@H](C)O` (H-YADAIFTNSYRK[Aoc]QLSARKLLQDIMSR-NH2) it is above 1000 nM.
As for H-YADAIFTSYRKVLGQLSARKLLQDIMSR-NH2, the figure is 95 nM; as for H-YADAIFTNSYRKVLGQLSARKLLQDIR-NH2, 120 nM.
H-YADAIFTNSYRKVLGQLSARKLLQDIMR-NH2: the midpoint of inhibition, the IC50, lay at 7.2 nM.
H-YADAIFTNSYRKVLGQLSALLQDIMSR-NH2 returned an IC50 above 1000 nM.
As for `CC[C@H](C)[C@H](NC(=O)[C@H](C)NC(=O)[C@H](CC(=O)O)NC(=O)[C@H](C)NC(=O)[C@@H](N)Cc1ccc(O)cc1)C(=O)N[C@@H](Cc1ccccc1)C(=O)N[C@H](C(=O)N[C@@H](CC(N)=O)C(=O)N[C@@H](CO)C(=O)N[C@@H](Cc1ccc(O)cc1)C(=O)N[C@@H](CCCNC(=N)N)C(=O)N[C@@H](CCCCN)C(=O)N[C@H](C(=O)N[C@@H](CC(C)C)C(=O)NCC(=O)N[C@@H](CCC(N)=O)C(=O)N[C@@H](CC(C)C)C(=O)N[C@@H](CO)C(=O)NCCCCCCCC(=O)N[C@@H](CC(C)C)C(=O)N[C@@H](CC(C)C)C(=O)N[C@@H](CCC(N)=O)C(=O)N[C@@H](CC(=O)O)C(=O)N[C@H](C(=O)N[C@@H](CCSC)C(=O)N[C@@H](CO)C(=O)N[C@@H](CCCNC(=N)N)C(N)=O)[C@@H](C)CC)C(C)C)[C@@H](C)O` (H-YADAIFTNSYRKVLGQLS[Aoc]LLQDIMSR-NH2), the figure is above 1000 nM; as for H-YADAIFTNSYRKVLGQLSARKLLQDISR-NH2, 9.5 nM.

Usually IC50 stands for the point on the concentration scale where inhibition reaches its midpoint.
